From ChEMBL document CHEMBL1139348, “Identification and optimization of a novel inhibitor of mitochondrial calpain 10” (J Med Chem, 2009)
Active and inactive are the calls of the source. The rule behind the calls is not given here. Where a SMILES comes first, the peptide text is derived from it. The star is where a group is joined. X1 = COc1ccc(S*)cc1; SEt = CCS*

Columns and labels:
[1] = Inhibition of calpain-10 in rabbit mitochondrial matrix fractions by spectrofluorimetry; set-up: species or system Oryctolagus cuniculus
Procedure, shortened: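 Matrix fraction from Percoll/sucrose-purified rabbit renal cortical mitochondria, stored at -80°C. Matrix added to activity buffer, then inhibitor at various concentrations and sLLVY-AMC (50 µM); AMC hydrolysis followed spectrofluorometrically under linear conditions. IC50 from means of at least 3 separate experiments.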

Oryctolagus cuniculus [2] = organism: Oryctolagus cuniculus; assay: Inhibition of calpain-10 in rabbit mitochondrial matrix fractions at 1 uM preincubated for 5 mins in presence of 1 mM dithiothreitol by spectrofluorimetry
Procedure, shortened: (§1)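 Rabbit renal mitochondrial matrix preincubated 15 min with inhibitor (1 µM), activity on sLLVY-AMC measured 5 min; then BME (1 mM) or DTT (1 mM) added for 5 min and AMC release monitored for another 5 min. Mean and SE, n ≥ 3.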

Oryctolagus cuniculus [3] = organism: Oryctolagus cuniculus; assay: Inhibition of calpain-10 in rabbit mitochondrial matrix fractions at 1 uM preincubated for 5 mins in presence of 1 mM beta-mercaptoethanol by spectrofluorimetry; procedure, shortened: as §1
Oryctolagus cuniculus [4] = organism: Oryctolagus cuniculus; assay: Inhibition of calpain-10 in rabbit mitochondrial matrix fractions at 1 uM preincubated for 5 mins by spectrofluorimetry

| Compound | IC50 [1] [nM] | also measured |
| --- | --- | --- |
| CC(C)[C@H](NC(=O)[C@@H](N)CS)C(=O)NCC(=O)N[C@@H](C)C(=O)N[C@@H](CCCCN)C(=O)O (H-CVGAK-OH) | > 40000 |  |
| C[C@H](NC(=O)CNC(=O)[C@H](C)NC(=O)[C@@H](N)CS)C(=O)N[C@@H](CCCCN)C(=O)O (H-CAGAK-OH) | 2000 |  |
| CCCC[C@@H](C=O)NC(=O)[C@H](CC(C)C)NC(=O)OCc1ccccc1 [CALPEPTIN] | 4 |  |
| CSC[C@H](N)C(=O)N[C@@H](Cc1ccc(O)cc1)C(=O)NCC(=O)N[C@@H](C)C(=O)N[C@@H](CCCCN)C(=O)O (H-C(Me)YGAK-OH) | > 100000 |  |
| C[C@H](NC(=O)CNC(=O)[C@@H](N)Cc1ccc(O)cc1)C(=O)N[C@@H](CCCCN)C(=O)O (H-YGAK-OH) | > 100000 |  |
| C[C@H](NC(=O)CNC(=O)[C@H](Cc1ccc(O)cc1)NC(=O)[C@@H](N)CS)C(=O)N[C@@H](CCCCN)C(=O)O (H-CYGAK-OH) | 100 | Activity (Oryctolagus cuniculus [2]): inactive; Activity (Oryctolagus cuniculus [3]): inactive; inhibition (Oryctolagus cuniculus [4]): 90% |
| N=C(N)NCCC[C@H](NC(=O)CNC(=O)[C@H](Cc1ccc(O)cc1)NC(=O)[C@@H](N)CS)C(=O)N[C@@H](CCCCN)C(=O)N[C@@H](CCCCN)C(=O)O (H-CYGRKK-OH) | 290 |  |
| CCSSC[C@H](N)C(=O)N[C@@H](Cc1ccc(O)cc1)C(=O)NCC(=O)N[C@@H](C)C(=O)N[C@@H](CCCCN)C(=O)O (H-C(SEt)YGAK-OH) | 2000 |  |
| N=C(N)NCCC[C@H](NC(=O)CNC(=O)[C@H](Cc1ccc(O)cc1)NC(=O)[C@@H](N)CS)C(=O)N[C@@H](CCCCN)C(=O)O (H-CYGRK-OH) | 240 |  |
| COc1ccc(SSC[C@H](N)C(=O)N[C@@H](Cc2ccc(O)cc2)C(=O)NCC(=O)N[C@@H](C)C(=O)N[C@@H](CCCCN)C(=O)O)cc1 (H-C(X1)YGAK-OH) | 60 |  |
| C[C@H](NC(=O)CNC(=O)[C@H](Cc1ccc(O)cc1)NC(=O)[C@@H](N)CS)C(=O)O (H-CYGA-OH) | > 100000 |  |
